# Jurkat NFkB inh – lowers PMA/ionomycin-induced NF-kB signal in Jurkat cells; actives 0.53% (n = 330,000); inhibition, % at 4 µM; AID 435003; PMA/ionomycin-induced NF-kB luciferase reporter, luminescence; in the data active means inhibition above about 50%
# 697 NFkB inh – lowers PMA/ionomycin-induced NF-kB signal in 697 B cells. 697 B-cell NF-kB luciferase reporter, 16 h. inhibition, % at 4 µM. actives 0.33% (n = 330,000). AID 435022; in the data active means inhibition above about 35%
# UPR XBP1 act – adaptive UPR (XBP1) activation; activation, % at 20 µM; CHO-XBP1 luciferase reporter, IRE1-XBP1 UPR activation, luminescence; percent of tunicamycin response, DMSO as zero; AID 463104; actives 0.33% (n = 330,000);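 active means versus positive control, 20 µM dose yields 30% or more activation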;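 further: 100% = tunicamycin at 10 µg/mL and 0% = DMSO only wells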
#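 assay system = CHO-XBP1 luciferase reporter cells | amount = 1000 cells/well | buffer or medium = F12 plus 10% FBS | compound dosing = single point, 20 µM final compound, 1% DMSO | incubation = 16-18 h cell attachment at 37 °C, then 6 h compound exposure | detection = Steady-Glo luminescence read | controls = tunicamycin 10 µg/mL and vehicle-only wells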
# UPR CHOP act – activators of apoptotic arm of unfolded protein response (CHOP); activation, % at 10 µM; actives 0.34% (n = 330,000); CHO-CHOP luciferase reporter, UPR activation, luminescence; percent of tunicamycin response over DMSO baseline; AID 449763;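 active means at 10 µM dose, activation of 40% or more, normalized to positive control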;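 further: 100% = tunicamycin at 10 µg/mL and 0% = DMSO alone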
#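 System: CHO-CHOP luciferase reporter cell line | Buffer or medium: F12 medium containing 10% fetal bovine serum | Doses: One dose, 10 µM in 0.5% DMSO | Times: 6 h compound exposure at 37 °C after overnight seeding | Signal: Luciferase luminescence | Read-out: % activation vs tunicamycin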
# CHOP inh – CHOP inhibition in unfolded protein response | CHO-K1 CHOP-promoter luciferase, tunicamycin-induced, 15-18 h | actives 3.8% (n = 220,000) | inhibition, % at 10 µM;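 active means compounds that reduced the stress-induced luciferase reporter signal by more than about 70% of percent inhibition, limit read from the data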;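 further: 0% = tunicamycin plus vehicle and 100% = wells without tunicamycin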
# Jurkat NFkB conf – inhibitors of the PMA/ionomycin-induced NF-kB reporter in Jurkat cells, retest; shares compounds with Jurkat NFkB inh; Jurkat NF-kB luciferase, 16 h; inhibition, % at 4 µM; actives 27% (n = 2,700); AID 435020;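 active means inhibition reaching about 45% at 4 µM in either replicate, limit read from the data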;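 further: plate controls were PMA/ionomycin stimulated DMSO wells for no effect and unstimulated DMSO wells for full effect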
# Numbers without * were called inactive; . = no result shown. Only a selection was taken, and hits are over-represented in it overall.
SMILES,Jurkat NFkB inh,697 NFkB inh,UPR XBP1 act,UPR CHOP act,CHOP inh,Jurkat NFkB conf
CCN1CCN(c2ccc(NC(=O)c3ccc4c(c3)OCCO4)cc2C)CC1,-165,-76,0,2,.,-40
CN=c1scc(-c2cccs2)n1/N=C/c1ccccc1O,77*,-15,-6,-10,94*,82*
Fc1ccc2c(c1)C(c1ccncc1)=NNC(c1ccc(Br)cc1)=N2,-3,23,-2,0,38,.
Nn1c(SCC(=O)Nc2nccs2)nnc1C1CC1,1,10,-9,1,.,.
CCOC(=O)C(CCCOc1ccccc1)C(=O)OCC,-3,5,-1,0,28,.
COCCn1c(Cc2ccccc2)nnc1SC(C)C(=O)NC1CC1 (configuration not stated),-8,13,-2,1,.,.
CCOC(=O)c1c(C)[nH]c(C(=O)OCC(=O)c2ccccc2)c1C,-193,-220,-3,4,.,-151
COc1ccc2nc(Nc3ccccc3OC)sc2c1,-195,-191,1,4,-9,-123
Clc1cccc(N2CCN(Cc3ccc(Br)o3)CC2)c1,5,8,-5,-2,.,.
O=C(COc1ccc2ccccc2c1Br)Nc1ccncc1,56*,0,-4,1,.,32
C#CCOCCOCCOCCNc1nc(N2CCN(C(=O)[C@H](CCC(=O)O)n3cc([C@@H](N)[C@H](C)CC)nn3)CC2)nc(N2CCN(C(=O)[C@H](CCC(=O)O)n3cc([C@@H](N)CCSC)nn3)CC2)n1,-15,-20,1,1,.,.
Cc1ccsc1/C=N/NC(=O)Cc1ccc(Cl)cc1,2,-5,0,-1,35,.
Cc1cc(C)cc(Oc2cc(NC(=O)c3cn(C)nc3C)cc([N+](=O)[O-])c2)c1,-1,-4,2,7,65,.
CN(C)c1ccc(-c2nnc(-c3ccccc3F)o2)cc1,-174,-208,-3,-1,.,-107
COc1ccc(NC(=S)Nc2ccc(Oc3ccccc3)cc2)cc1,8,-2,-1,1,17,.
Cc1ccc(C2=NNC(c3cccc(F)c3)S2)cc1 (configuration not stated),-167,-233,-11,-4,42,-76
CCC(=O)c1c(CC)c2n3c1CC[C@H]3CCC2,33,1,-2,-2,.,.
N#CC1CC(c2ccccc2)Nc2cc(Cl)ccc2N1 (configuration not stated),-16,-153,10,6,-11,.
COCCN1CC(=O)N2C(c3cccc(OC)c3)c3[nH]c4ccccc4c3C[C@H]2C1=O (some centres not stated),-15,3,0,2,.,.
Cc1c(C(=O)N/N=C/c2c(O)ccc3ccccc23)nnn1-c1nonc1N,55*,20,-1,-1,.,76*
CCc1cc(-c2ccc3c(c2)COc2c4ccccc4nn2-3)on1,-165,-100,-5,1,.,-57
Brc1cc(-c2ccccc2)nc(-c2ccccc2)n1,-7,8,-3,1,.,.
Cc1cccc(N2C(=O)N3[C@H]4c5ccccc5OC[C@@H]4[C@@H](c4ccccc4)[C@@]3(C)C2=O)c1,-2,5,-1,-1,.,.
COCCN=c1scc(-c2ccco2)n1/N=C/c1ccc(O)c(O)c1O,0,-15,6,23,-80,.
COc1ccc(NC(=O)COc2ccc(C)c(C)c2)cc1S(=O)(=O)N1CCCCC1,-7,-16,1,2,.,.
SMILES,Jurkat NFkB inh,697 NFkB inh,UPR XBP1 act,UPR CHOP act,CHOP inh,Jurkat NFkB conf
Cc1cc(C(F)(F)F)n(-c2nc(C(=O)NN)cs2)n1,15,5,1,3,15,.
O=C(N/N=C/c1ccccc1)c1[nH]c2ccc(Br)cc2c1-c1ccccc1,58*,34,14,1,35,8
CS(=O)(=O)c1ccc(C(=O)CN2C(=O)NC3(CCCc4ccccc43)C2=O)cc1 (configuration not stated),1,7,2,-1,.,.
COc1cc(/C=C/[N+](=O)[O-])ccc1OCc1cccc(C(=O)O)c1,69*,-58,-9,-8,77*,43
O=C(COC(=O)c1cn(-c2ccccc2)nc1-c1ccccc1)c1ccc([N+](=O)[O-])cc1,3,13,-2,6,49,.
CC(CC(=O)NNC(=O)c1cccc(Cl)c1)c1ccccc1 (configuration not stated),-4,-6,6,1,.,.
CC(C)CN(C(=O)C1CCCO1)C1CCS(=O)(=O)C1 (configuration not stated),13,32,-2,-3,.,.
Cc1ccc(C)c(OC(=O)c2cccnc2Cl)c1C,-5,2,3,4,.,.
C(=C\c1ccccc1)/CSc1nnc(-c2ccccc2)n1Cc1ccco1,60*,-41,3,-1,.,23
COC(=O)C1=C(C)Nc2nc3ccccc3n2C1c1ccccc1F (configuration not stated),28,-34,1,-1,-12,.
O=C(O)c1ccccc1C(=O)Nc1ccccc1,-3,2,0,0,24,.
CSc1nc2ccccc2cc1/C=C(\C#N)c1cccc(Cl)c1,54*,-34,1,-5,-16,3
Cc1c(C(=O)NC2CC(=O)N(c3ccc4c(c3)OCCO4)C2)cccc1[N+](=O)[O-] (configuration not stated),17,-2,-3,2,.,.
COc1ccc([C@H]2CC(=O)C=C(c3cc(C)ccc3OC)C2)cc1,58*,-12,-3,1,.,26
CN(C)CCCNc1c2ccccc2nc2ccccc12,99*,35,-5,-3,.,-57
CCN1CCN(c2ccc(S(=O)(=O)N3CCCCC3)cc2NC(=O)c2ccc(C)o2)CC1,4,-5,-1,2,.,.
c1ccc(Cn2ccc(-c3cnc(-c4ccccc4)s3)n2)cc1,-154,-192,-5,6,-27,-95
CSCCC(NC(=O)COc1ccccc1)C(=O)NCC1COc2ccccc2O1 (configuration not stated),-10,-2,-1,-1,.,.
NC(=O)CC(NC(=O)Cc1ccc(Br)cc1)c1ccc(NC2CCCC2)c([N+](=O)[O-])c1 (configuration not stated),51*,26,1,-3,84*,29
COc1ccc(C(=O)Nc2ccc3ccccc3c2)cc1OC,-108,-104,1,11,.,.
CCCN(Cc1nnc(-c2ccccc2Cl)o1)C(=O)COc1ccc(Cl)cc1,-9,-14,-1,-3,.,.
Cc1nonc1NC(=O)CSc1nc(C2CCCCC2)nc2ccccc12,-6,7,-3,0,-55,.
O=C(CNC(=O)c1cccs1)Nc1cccc(S(=O)(=O)N2CCOCC2)c1,3,-23,1,2,.,.
COC(=O)c1nn(-c2ccc3c(c2)CCN3C(C)=O)cc1O,53*,10,-5,-10,62,67*
Cc1cccc(CNC(=O)CC2C(=O)NCCN2C2CCCC2)c1 (configuration not stated),-2,8,-2,0,.,.
COc1ccc(N=C2S/C(=C\c3ccc(Cl)c([N+](=O)[O-])c3)C(=O)N2CCN(C)C)cc1,51*,4,27,26,.,12
CCOCCCNC(=O)Cn1nc(Cc2ccncc2)c2ccccc2c1=O,-6,21,0,2,.,.
